23 compounds from ChEMBL document CHEMBL2086363, “Lipophilic Isosteres of a π-π Stacking Interaction: New Inhibitors of the Bcl-2-Bak Protein-Protein Interaction” (ACS Med Chem Lett, 2012) can be followed below.

In one data set the target is MCL1-BAK1 complex (Homo sapiens, UniProt Q07820). Nature of the data set: Inhibition of Mcl1-BAK interaction. Type of data set: protein-complex assay.
For data set [1], the target named is Apoptosis regulator Bcl-2/Bcl-2 homologous antagonist/killer (Homo sapiens, UniProt P10415). Nature of the data set: Inhibition of Bcl2-BAK interaction after 1 hr by surface plasmon resonance assay. Type of data set: protein assay. The gist of the method: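 SPR measurement of Bcl-2–Bak binding inhibition. Each value is the average of at least two measurements, with duplicate EC50 values generated in each assay.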
Background: SPR reads the build-up and loss of mass on a sensor chip optically.

The next data set concerns the target Bcl-xL/BAK (Homo sapiens, UniProt Q07817). In words: Inhibition of Bcl-XL-BAK interaction. Type of data set: protein assay.
The nature of data set [2]: Oral bioavailability in Sprague-Dawley rat at 10 mg/kg. The following applies: in vivo. It counts as ADME, organism-based.
The nature of data set [3]: Clearance in Sprague-Dawley rat at 1 mg/kg, iv and 10 mg/kg, po. It counts as ADME, organism-based. The following applies: in vivo.
A short description of data set [4]: Volume of distribution at steady state in Sprague-Dawley rat at 1 mg/kg, iv and 10 mg/kg, po. It counts as ADME, organism-based. The following applies: in vivo, read-out: Vdss.
Data set [5] can be described thus: Half life in Sprague-Dawley rat at 1 mg/kg, iv and 10 mg/kg, po. It counts as ADME, organism-based. The following applies: in vivo.
The nature of data set [6]: Selectivity ratio of EC50 for Bcl-XL-BAK interaction to EC50 for Bcl2-BAK interaction.

Chain of MCL1-BAK1 complex (Q07820 whole entry): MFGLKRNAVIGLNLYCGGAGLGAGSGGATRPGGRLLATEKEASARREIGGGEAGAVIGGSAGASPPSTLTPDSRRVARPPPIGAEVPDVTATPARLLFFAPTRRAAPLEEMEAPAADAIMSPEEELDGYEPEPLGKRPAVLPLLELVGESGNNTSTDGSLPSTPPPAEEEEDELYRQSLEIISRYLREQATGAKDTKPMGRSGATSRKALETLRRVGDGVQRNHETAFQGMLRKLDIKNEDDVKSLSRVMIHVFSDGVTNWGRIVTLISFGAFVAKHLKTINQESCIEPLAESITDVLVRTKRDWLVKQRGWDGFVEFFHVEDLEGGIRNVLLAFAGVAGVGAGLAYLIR
Chain of MCL1-BAK1 complex (Q16611 whole entry, further chain): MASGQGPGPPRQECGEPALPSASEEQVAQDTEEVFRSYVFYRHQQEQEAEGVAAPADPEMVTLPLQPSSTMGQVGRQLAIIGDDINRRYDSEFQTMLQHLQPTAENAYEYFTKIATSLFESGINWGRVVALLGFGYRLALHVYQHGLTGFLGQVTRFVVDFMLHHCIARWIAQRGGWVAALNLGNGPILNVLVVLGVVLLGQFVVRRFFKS
Chain of Apoptosis regulator Bcl-2/Bcl-2 homologous antagonist/killer (P10415 whole entry): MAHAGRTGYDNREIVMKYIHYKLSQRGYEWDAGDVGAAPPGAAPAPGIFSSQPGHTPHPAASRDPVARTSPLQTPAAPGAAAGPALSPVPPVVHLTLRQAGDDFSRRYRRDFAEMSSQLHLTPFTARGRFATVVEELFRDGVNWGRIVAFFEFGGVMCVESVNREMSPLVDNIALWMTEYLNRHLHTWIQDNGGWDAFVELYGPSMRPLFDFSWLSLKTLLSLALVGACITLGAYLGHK
Chain of Apoptosis regulator Bcl-2/Bcl-2 homologous antagonist/killer (Q16611 whole entry, further chain): as the sequence (Q16611 whole entry, further chain) above
Chain of Bcl-xL/BAK (Q07817 whole entry): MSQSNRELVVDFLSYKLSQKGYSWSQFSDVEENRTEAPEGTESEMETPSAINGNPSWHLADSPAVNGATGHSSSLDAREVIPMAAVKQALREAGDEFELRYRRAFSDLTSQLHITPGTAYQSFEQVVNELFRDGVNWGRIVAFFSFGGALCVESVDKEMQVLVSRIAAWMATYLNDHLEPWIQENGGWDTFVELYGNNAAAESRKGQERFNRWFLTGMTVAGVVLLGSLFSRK
Chain of Bcl-xL/BAK (Q16611 whole entry, further chain): as the sequence (Q16611 whole entry, further chain) above

On MCL1-BAK1 complex, `O=C(NS(=O)(=O)CCC12CC3CC(CC(C3)C1)C2)c1ccc(N2CCN(Cc3ccccc3-c3ccc(Cl)cc3)CC2)cc1` showed an IC50 greater than 50000 nM. Besides, in data set [1], a half-maximal response (EC50) required 2810 nM.

The compound `CC12CC3CC(C1)CC(CS(=O)(=O)NC(=O)c1ccc(N4CCN(Cc5ccccc5-c5ccc(Cl)cc5)CC4)cc1)(C3)C2` came in with an EC50 in data set [1] of 1100 nM.

At MCL1-BAK1 complex, `CC1(C)[C@]2(C)CC[C@@H](CS(=O)(=O)NC(=O)c3ccc(N4CCN(Cc5ccccc5-c5ccc(Cl)cc5)CC4)cc3)[C@@]1(C)C2` returned an IC50 greater than 50000 nM. Besides, the EC50 at Bcl-xL/BAK came to 580 nM; in data set [1], 420 nM.

`CC1(C)[C@@]2(C)CC[C@H](CS(=O)(=O)NC(=O)c3ccc(N4CCN(Cc5ccccc5-c5ccc(Cl)cc5)CC4)cc3)[C@]1(C)C2` had an IC50 on MCL1-BAK1 complex greater than 50000 nM. Besides, it took 560 nM to reach a half-maximal effect in data set [1] (EC50).

`CCS(=O)(=O)NC(=O)c1ccc(N2CCN(Cc3ccccc3-c3ccc(Cl)cc3)CC2)cc1` showed an IC50 against MCL1-BAK1 complex greater than 50000 nM. Besides, the EC50 in data set [1] worked out at 5310 nM.

`CC(C)C(=O)NC12CC3CC(CC(CS(=O)(=O)NC(=O)c4ccc(N5CCN(Cc6ccccc6-c6ccc(Cl)cc6)CC5)cc4)(C3)C1)C2`: a half-maximal effect in data set [1] (EC50) was put at 160 nM.

On MCL1-BAK1 complex, `CC(C)(C)S(=O)(=O)NC(=O)c1ccc(N2CCN(Cc3ccccc3-c3ccc(Cl)cc3)CC2)cc1` came in with an IC50 greater than 50000 nM. For the same compound, in data set [1], the EC50 was greater than 16000 nM.

At MCL1-BAK1 complex, `CC1(C)C2CC[C@@]1(CS(=O)(=O)NC(=O)c1ccc(N3CCN(Cc4ccccc4-c4ccc(Cl)cc4)CC3)cc1)C(=O)C2` yielded an IC50 greater than 50000 nM. Also, it took 1470 nM to reach a half-maximal effect in data set [1] (EC50).

The compound `O=C(NS(=O)(=O)C12CC3CC(CC(C3)C1)C2)c1ccc(N2CCN(Cc3ccccc3-c3ccc(Cl)cc3)CC2)cc1` registered an IC50 against MCL1-BAK1 complex greater than 50000 nM. The compound also came in with an EC50 in data set [1] greater than 16000 nM.

In data set [1], `O=C(NS(=O)(=O)CC12CC3CC(C1)CC(NC(=O)C1CC1)(C3)C2)c1ccc(N2CCN(Cc3ccccc3-c3ccc(Cl)cc3)CC2)cc1` returned an EC50 of 210 nM.

As to `CC(C)(C)C(=O)NC12CC3CC(CC(CS(=O)(=O)NC(=O)c4ccc(N5CCN(Cc6ccccc6-c6ccc(Cl)cc6)CC5)cc4)(C3)C1)C2`, in data set [1], the EC50 worked out at 520 nM.

The compound `O=C(NS(=O)(=O)NC12CC3CC(CC(C3)C1)C2)c1ccc(N2CCN(Cc3ccccc3-c3ccc(Cl)cc3)CC2)cc1` displayed an IC50 on MCL1-BAK1 complex greater than 50000 nM. In data set [1], the response was half-maximal at 2100 nM (EC50).

`O=C(NS(=O)(=O)CC12CC3CC(CC(F)(C3)C1)C2)c1ccc(N2CCN(Cc3ccccc3-c3ccc(Cl)cc3)CC2)cc1` returned an EC50 in data set [1] of 480 nM.

On to `O=C(NS(=O)(=O)CC12CC3CC(C1)CC(c1ccccc1)(C3)C2)c1ccc(N2CCN(Cc3ccccc3-c3ccc(Cl)cc3)CC2)cc1`, for which the EC50 in data set [1] was 1970 nM.

For `O=C(NS(=O)(=O)CC12CC3CC(CC(O)(C3)C1)C2)c1ccc(N2CCN(Cc3ccccc3-c3ccc(Cl)cc3)CC2)cc1`, the bioavailability in data set [2] was greater than 100%. The compound also registered a clearance in data set [3] of 16 mL/min/kg. Further, the Vd in data set [4] amounted to 1.2 L/kg. For the same compound, in data set [5], the half-life is 1.3 h. For the same compound, in data set [1], the EC50 stood at 300 nM.

Turning to `O=C(NS(=O)(=O)CC12CC3CC(CC(Br)(C3)C1)C2)c1ccc(N2CCN(Cc3ccccc3-c3ccc(Cl)cc3)CC2)cc1`, in data set [1], the EC50 worked out at 670 nM. This counts as sub-micromolar.

Regarding `CC1(C)C2CC[C@]1(CS(=O)(=O)NC(=O)c1ccc(N3CCN(Cc4ccccc4-c4ccc(Cl)cc4)CC3)cc1)C(=O)C2`, the IC50 at MCL1-BAK1 complex was greater than 50000 nM. The EC50 in data set [1] came to 1020 nM.

Take `O=C(NS(=O)(=O)CC12CC3CC(C1)CC(OCCN1CCOCC1)(C3)C2)c1ccc(N2CCN(Cc3ccccc3-c3ccc(Cl)cc3)CC2)cc1`: in data set [1], a half-maximal response (EC50) required 310 nM. This counts as sub-micromolar.

`CS(=O)(=O)NC(=O)c1ccc(N2CCN(Cc3ccccc3-c3ccc(Cl)cc3)CC2)cc1`: on MCL1-BAK1 complex, the IC50 was greater than 50000 nM. For the same compound, the EC50 in data set [1] was determined as 8620 nM.

In turn, `CC(=O)NC12CC3CC(CC(CS(=O)(=O)NC(=O)c4ccc(N5CCN(Cc6ccccc6-c6ccc(Cl)cc6)CC5)cc4)(C3)C1)C2` returned an EC50 in data set [1] of 230 nM.

On MCL1-BAK1 complex, `O=C(NS(=O)(=O)CC12CC3CCC(CC(C3)C1)C2)c1ccc(N2CCN(Cc3ccccc3-c3ccc(Cl)cc3)CC2)cc1` displayed a half-maximal inhibitory concentration (IC50) greater than 50000 nM. In addition, the EC50 at Bcl-xL/BAK worked out at 220 nM; in data set [1], 120 nM.

`O=C(NS(=O)(=O)CC12CC3CC(CC(C3)C1)C2)c1ccc(N2CCN(Cc3ccccc3-c3ccc(Cl)cc3)CC2)cc1` gave a bioavailability in data set [2] of 66%. On MCL1-BAK1 complex, the IC50 is greater than 50000 nM. Further, the clearance in data set [3] amounted to 6 mL/min/kg. For the same compound, in data set [4], the Vd amounted to 0.7 L/kg. Moreover, the half-life in data set [5] is 1.3 h. Also, the EC50 was found to be 2850 nM at Bcl-xL/BAK and 670 nM in data set [1]. The Ratio EC50 in data set [6] was found to be 4.3.

Compound `O=C(NS(=O)(=O)CC12CC3CC(CC1C3)C2)c1ccc(N2CCN(Cc3ccccc3-c3ccc(Cl)cc3)CC2)cc1` returned an IC50 against MCL1-BAK1 complex greater than 50000 nM. The EC50 in data set [1] was found to be 2660 nM.

The term IC50 denotes the midpoint of a concentration-inhibition curve. Read a low IC50 as higher potency. What is called EC50 is the midpoint of the concentration-response curve. Usually bioavailability stands for dose-corrected exposure relative to a reference, in per cent. A lower bioavailability goes with poor availability. In general, half-life refers to how long it takes for the measured level to halve. A higher half-life goes with slow decline.
